Shown are actives, neighbours in structure and some others; about 1.6% of the full set was active somewhere.
KLK7 zymogen act: proKLK7 zymogen activators, primary screen, biochemical, fluorescence intensity. activation, % at 7 µM. AID 652039, 2013. purified proKLK7, EDANS-DABCYL substrate fluorescence; 100% is mature enzyme control, 0% vehicle. 0.9% of 370,000 active;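 active = activation above the mean of all tested compounds plus 3 SD, computed per campaign excluding outliers beyond control limits, cut at about 13% in these data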
Target sequence (P49862 whole entry, looked up): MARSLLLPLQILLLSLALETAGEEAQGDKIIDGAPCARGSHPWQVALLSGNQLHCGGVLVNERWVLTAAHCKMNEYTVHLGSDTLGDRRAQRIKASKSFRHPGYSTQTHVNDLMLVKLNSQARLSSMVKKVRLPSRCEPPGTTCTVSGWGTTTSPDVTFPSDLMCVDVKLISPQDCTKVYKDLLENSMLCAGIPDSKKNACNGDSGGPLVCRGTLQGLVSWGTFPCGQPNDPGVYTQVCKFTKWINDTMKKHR
procasp7 counter: procaspase-7 activators, primary screen, counter-screen for procaspase-3 activator project, biochemical, absorbance, HTS, human; AID 463210, 2010; activation, % at 8.5 µM; 0.093% of 330,000 active; Caspase-7 (Homo sapiens), P55210; recombinant procaspase-7, Ac-DEVD-pNA absorbance 405 nm; D23A/D198A/D206A triple mutant, cannot self-cleave; scale: DMSO 0, 5 µM enzyme 100;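 active = percent activation above the screen-wide mean plus 3 SD, cut at about 25% in these data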
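buffer or medium = Zinc-free HEPES/NaCl buffer, pH 7.4 | material = Procaspase-7 triple mutant (PC-7 D3A) | input = 2 µM procaspase-7 mutant as dispensed | signal = Epi-absorbance of released pNA at 405 nm, two timepoints | timing = 1 h preincubation, 2 h reaction | replicates = singlicate compound testing | evaluation = % activation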
procasp3 activ: activators of human procaspase-3 D3A mutant, primary screen, biochemical, absorbance, PC-3 D3A mutant, single concentration. Caspase-3 (Homo sapiens), P42574. AID 463141, 2010. recombinant procaspase-3 D3A, Ac-DEVD-pNA absorbance 405 nm. 0.11% of 330,000 active. activation, % at 8.5 µM;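 active = activation above the mean of all tested compounds plus 3 SD, cut at about 21% in these data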
Target sequence (P42574 whole entry D9A/D28A/D175A): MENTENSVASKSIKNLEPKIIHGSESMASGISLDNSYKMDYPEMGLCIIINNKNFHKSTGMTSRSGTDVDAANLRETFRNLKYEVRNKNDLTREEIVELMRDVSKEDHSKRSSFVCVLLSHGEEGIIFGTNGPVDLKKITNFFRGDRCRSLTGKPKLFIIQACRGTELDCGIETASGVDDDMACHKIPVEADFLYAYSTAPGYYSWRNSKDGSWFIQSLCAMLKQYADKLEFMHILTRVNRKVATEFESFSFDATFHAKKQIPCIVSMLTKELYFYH
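Test system: Procaspase-3 D3A mutant, all three cleavage aspartates alanine | Dosing: Single dose, 8.5 µM nominal compound, 0.8% DMSO | Schedule: 1 h preincubation, 2 h reaction | Technique: 405 nm absorbance of p-nitroaniline, reads at 0 and 120 min | Repeats: One well per compound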
Neddylation inh: inhibitors of cullin neddylation, primary screen, biochemical, TR-FRET, uHTS, NAE and Ubc12; calls only at 25 µM; 0.58% of 360,000 active; AID 651699, 2012; in the data active = inhibition above about 36%
KLK7 act conf: proKLK7 zymogen activators, confirmation, biochemical, fluorescence intensity, triplicate | shares compounds with KLK7 zymogen act | purified proKLK7, EDANS-DABCYL substrate fluorescence; scaled: vehicle 0, mature enzyme 100 | activation, % at 7 µM | 68% of 3,200 active;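 active = activation, as change over the incubation, above the mean of all tested compounds plus 3 SD, cut at about 13% in these data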
EDANS interfere: EDANS-DABCYL substrate optical interference, artefact control for kallikrein-7 zymogen activator project, biochemical, fluorescence intensity, high throughput; shares compounds with KLK7 zymogen act; no enzyme, 4 h; solvent 0%, active enzyme control 100%; activation, % at 7 µM; 80% of 3,200 active; AID 686952, 2013;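 active = activation above the all-compound mean plus 3 SD, ignoring values outside control-based bounds, cut at about 4.8% in these data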;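 also: value is the 4 h activation minus the activation read at time zero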
EDANS interf: EDANS fluorescence interference in dose response, no enzyme; shares compounds with KLK7 zymogen act; EDANS-DABCYL peptide fluorescence interference; EC50, µM; 20% of 250 active; AID 720493;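 active = compounds that raise the fluorescence signal in this interference counterscreen, with EC50 at or below 10 µM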;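 also: intact quenched peptide substrate alone read at 355 nm excitation and 520 nm emission; signal is fluorescence gain from T0 to T4 after four hours at room temperature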
Of the large screens only hits and unclear results are named; the others gave an inactive call (follow-up assays come after a bar, where shown).

COc1cc2c(cc1OC)CN(CC(=O)Nc1ccc(F)cc1F)CC2	none
COC(=O)[C@]12C[C@H](CC(=O)NCCCN3CCCC3=O)C(=O)N(Cc3ccc(Cl)cc3Cl)C1=C[C@H](COCc1ccccc1)O[C@@H]2C	none (no result: procasp7 counter, procasp3 activ, Neddylation inh)
CN(CC(=O)Nc1ccccc1Br)C(=O)c1cc(Cl)nc2ccccc12	none
C=CCn1c(SCC(=O)Nc2ccccc2-c2ccccc2)nnc1-c1ccccc1	none (no result: procasp7 counter, procasp3 activ, Neddylation inh)
CC(OC(=O)c1cccc(-n2cnnn2)c1)C(=O)Nc1cccc(Cl)c1 (stereo not given)	none
Cc1ccc(C(=O)N2CCN(S(=O)(=O)N3CCCCC3)CC2)cc1	none
C=CCNC(=O)CN1c2cccc3cccc(c23)S1(=O)=O	KLK7 zymogen act 13.1 | KLK7 act conf inactive | EDANS interfere 7.1
Cc1ncc(CO)c(/C=N/NC(=O)c2ccccc2Br)c1O	KLK7 zymogen act 28.0 (not shown: Neddylation inh) | KLK7 act conf inactive | EDANS interfere inactive
O=S1(=O)c2ccc(N3CCC[C@@H]3CO)cc2O[C@H]2CCN1C2	none (no result: procasp7 counter, procasp3 activ, Neddylation inh)
CCCCON1C(=O)c2cccc3cccc(c23)C1=O	none
CCOC(=O)CSc1ccc2nnc(-c3ccccc3)n2n1	none (not shown: Neddylation inh)
O=C(c1ccc(Cl)cc1)N1CCN(c2ccc(N3CCOCC3)nn2)CC1	none (not shown: procasp7 counter, procasp3 activ, Neddylation inh)
COc1ccc(NS(=O)(=O)c2cccc(NC(=O)C3=NN(c4ccccc4)C(=O)CC3)c2)cc1	none
COc1cc2oc(=O)c(Br)c(C)c2c(OC)c1OC	none
O=C1CC(N2CCN(Cc3ccc4c(c3)OCO4)CC2)C(=O)N1c1cccc(Cl)c1 (stereo not given)	none
CCCCN(CC)CCCNC(=O)c1cc2cc3ccc(OC)cc3nc2o1	KLK7 zymogen act 63 | KLK7 act conf 58 | EDANS interfere 72
CN(C)c1ccc(C2C3C(=O)N(c4ccc(C(=O)O)cc4)C(=O)C3ON2c2ccccc2)cc1 (stereo not given)	KLK7 zymogen act 62.7 | KLK7 act conf inactive | EDANS interfere inactive
O=C1NC(c2ccccc2O)Nc2ccccc21 (stereo not given)	KLK7 zymogen act 22.3 (not shown: Neddylation inh) | KLK7 act conf inactive | EDANS interfere 16.9
CCOC(=O)c1ccc(NC(=O)N2CCN(c3cccc(OC)c3)CC2)cc1	none
COc1ccc(CCN=C(N)NS(=O)(=O)c2ccc(F)cc2)cc1	none
CC(C(=O)O)N1c2cccc3cccc(c23)S1(=O)=O (stereo not given)	KLK7 zymogen act 21.6 (not shown: procasp7 counter, procasp3 activ, Neddylation inh) | KLK7 act conf 26.5 | EDANS interfere 28.0
O=C(Nc1c(-c2ccccc2)nc2ncccn12)C1CC1	KLK7 zymogen act 28 (no result: procasp7 counter, procasp3 activ, Neddylation inh) | KLK7 act conf 28 | EDANS interfere 34
CCNc1ccc2c(Cl)cc(=O)oc2c1	KLK7 zymogen act 24.6 (not shown: Neddylation inh) | KLK7 act conf 30.2 | EDANS interfere 38.2
COc1ccc(NC(=O)CN(C)C(=O)c2cc(-c3ccc(Cl)cc3)nc3ccccc23)cc1	none
CNc1cncc(-c2ccc(F)cc2F)n1	KLK7 zymogen act 14 (not shown: procasp7 counter, procasp3 activ, Neddylation inh) | KLK7 act conf 20 | EDANS interfere 50
Cc1sc2nc3ccc(NCc4ccco4)nn3c(=O)c2c1C	KLK7 zymogen act 17, Neddylation inh active | KLK7 act conf 74 | EDANS interfere 70
COc1ccc2oc(C(=O)OC(C)C(=O)NC3(C#N)CCCCC3)c(C)c2c1 (stereo not given)	none (not shown: Neddylation inh)
CC(C)CN(CC(C)C)C(=O)c1cc2c(=O)n3ccccc3nc2s1	KLK7 zymogen act 22.1 (not shown: Neddylation inh) | KLK7 act conf inactive | EDANS interfere inactive
Cc1oc2cc(OC(=O)c3ccco3)ccc2c(=O)c1-c1nc2ccccc2n1C	KLK7 zymogen act 16.0 (not shown: Neddylation inh) | KLK7 act conf 114.8 | EDANS interfere 104.4
CC(C)=CCC[C@@]1(C(=O)O)[C@@H]2C/C=C(\C)CC/C=C(\C)CC[C@H]1[C@]1(CC2)CO1	none (no result: procasp7 counter, procasp3 activ, Neddylation inh)
COc1ccc(N2CCN(C(=O)CCCC(=O)c3ccccc3)CC2)cc1	none
COc1ccc(-c2cc(C(=O)Oc3ccc([N+](=O)[O-])cc3)c3ccccc3n2)cc1	KLK7 zymogen act 32.9 (not shown: Neddylation inh) | KLK7 act conf 64.4 | EDANS interfere 70.8
COc1ccc(-c2cc(C(=O)OCc3ccccn3)c3ccccc3n2)cc1	KLK7 zymogen act 21.6 (not shown: Neddylation inh) | KLK7 act conf inactive | EDANS interfere inactive
COC(=O)C1=CNC=C(C(=O)OC)C1c1ccc(C(=O)OC)cc1	KLK7 zymogen act 12.7 (not shown: Neddylation inh) | KLK7 act conf 19.3 | EDANS interfere 13.7 | EDANS interf inactive
COc1cc2sc3cc(NCC[C@@H]4CCCN4C)ccc3c(=O)c2cc1OC	KLK7 zymogen act 20.8 | KLK7 act conf inactive | EDANS interfere inactive
CC(C)CCNC(=O)c1cc2c(=O)n3ccccc3nc2s1	KLK7 zymogen act 62.7 (not shown: Neddylation inh) | KLK7 act conf 32.9 | EDANS interfere 40.7
COc1ccccc1N1C(=O)CC(N(O)c2ccccc2)C1=O (stereo not given)	KLK7 zymogen act 117 | KLK7 act conf 192 | EDANS interfere 195
Cc1cc(C)nc(SCc2nc3nc(C)cc(C)n3c2Br)n1	none (not shown: Neddylation inh)
CCN(CC)C(=O)COc1c(-c2ccco2)oc2ccccc2c1=O	none
Cn1c(=O)c2c(ncn2Cc2ccccc2)n(C)c1=O	none
CN(C(=O)c1cccc(S(=O)(=O)N2CCCC2)c1)C1CCCCC1	none
CC(C)N(C)c1ncnc2c1ncn2[C@H]1CN(Cc2cccs2)C[C@@H](CO)O1	none (no result: procasp7 counter, procasp3 activ)
CS(=O)(=O)Nc1ccc(-c2cncc3nccn23)cc1	KLK7 zymogen act 16, Neddylation inh active (not shown: procasp7 counter, procasp3 activ) | KLK7 act conf inactive | EDANS interfere 4.5
CNc1cncc(-c2ccoc2)n1	KLK7 zymogen act 20 (not shown: procasp7 counter, procasp3 activ, Neddylation inh) | KLK7 act conf 28 | EDANS interfere 30
Cc1c(O)c(=O)c2ccccc2n1C	KLK7 zymogen act 92 (not shown: Neddylation inh) | KLK7 act conf 73 | EDANS interfere 64
C=CCNc1sc(C(=O)c2cccs2)c(N)c1C#N	KLK7 zymogen act 87 | KLK7 act conf inactive | EDANS interfere inactive
Cc1cc(=O)oc2cc(OC(=O)c3ccco3)ccc12	KLK7 zymogen act 459.2 (not shown: procasp7 counter, procasp3 activ, Neddylation inh) | KLK7 act conf 728.9 | EDANS interfere 769.0
COC(=O)c1c(C)[nH]c(C(=O)COc2ccc3ccc(=O)oc3c2)c1C	none
O=C(c1cc2c(=O)n3ccccc3nc2s1)N1CCc2ccccc2C1	none (no result: KLK7 zymogen act, Neddylation inh)
CC(=O)Nc1nc2n(n1)C(c1ccc(F)cc1)C=C(c1ccccc1)N2 (stereo not given)	KLK7 zymogen act 22.4 (not shown: Neddylation inh) | KLK7 act conf inactive | EDANS interfere inactive
CC(C)NC[C@@H](O)c1ccc(O)c(O)c1	KLK7 zymogen act 32.6 | KLK7 act conf 50.5 | EDANS interfere 48.8
CN1CCCC1=Nc1ccccc1	none (no result: procasp7 counter, procasp3 activ)
CCOc1ccccc1Oc1coc2cc(OC(=O)c3ccco3)ccc2c1=O	KLK7 zymogen act 95.6 (not shown: Neddylation inh) | KLK7 act conf 264.4 | EDANS interfere 235.0
COc1ccc(OC)c(/C=C/C(=O)OCC(=O)NCc2cccs2)c1	KLK7 zymogen act 15, Neddylation inh active | KLK7 act conf inactive | EDANS interfere 21

Compound activity deposited in PubChem by several laboratories.
